Hits are enriched below; roughly 4.3% of the tested compounds scored in any of these assays.
STAT3 activator – STAT3 signaling activation; U3A cells, IL-6 STAT3-luciferase reporter, luminescence; 100% = signal with IL-6 EC80 alone; activation (% of control), % at 5.6 µM; 0.91% of 190,000 active; AID 871;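 active = activation above the screen-wide mean of compound activation plus 3 SD, cut at about 130% in these data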;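 also: 0% = background luminescence of wells with medium and substrate only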
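Material: STAT3-luciferase reporter U3A cells. Controls: IL-6-treated wells, 100% activation. Read-out: % activation versus median of IL-6-stimulated wells. Probe or stimulus: IL-6 stimulus at 33 ng/mL final. Timing: compound 1 h, then IL-6 6 h at 37 °C. Signal: reporter luminescence signal.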
STAT1 act – increases IFN-gamma driven STAT1 reporter signal; NIH 3T3 STAT1-luciferase reporter, luminescence; 100% = IFN-gamma alone, no compound; activation (% of control), % at 5.5 µM; 2.6% of 200,000 active; AID 932;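 active = activation above the screen-wide mean activation plus 3 SD, cut at about 130% in these data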;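 also: raw ratio to IFN-gamma control signal so 100% means no change and 0% no light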
STAT1 inh – STAT1 signaling inhibition; 0.35% of 200,000 active; NIH 3T3 STAT1-luciferase reporter, IFN-gamma, luminescence; inhibition, % at 5.5 µM; AID 920;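 active = inhibition above a set limit, the mean inhibition across all tested compounds plus 3 SD, cut at about 34% in these data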;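 also: 0% = IFN-gamma with DMSO and 100% = IFN-gamma with 300 µM nifuroxazide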
STAT3 inh – inhibitors of IL-6 induced STAT3 signaling; U3A cells, IL-6 STAT3-luciferase reporter, luminescence; host cell line lacks STAT1; inhibition, % at 5.5 µM; 0.89% of 190,000 active; AID 862;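 active = inhibition above the mean inhibition across all screened compounds plus 3 SD, cut at about 44% in these data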;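 also: 0% = DMSO only wells and 100% = 100 µM nifuroxazide control wells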
An asterisk follows results filed as active.

SMILES | STAT3 activator | STAT1 act | STAT1 inh | STAT3 inh
COc1ccc(-c2nc3nc(C)cc(C)n3n2)cc1 | 111 | 129* | -29 | -10
COc1ccc(S(=O)(=O)N2CCc3ccccc32)cc1C(=O)NCCc1ccccn1 | 102 | 106 | -8 | 0
CCSc1nnc(NC(=O)c2ccccc2C)s1 | 101 | 138* | -44 | 6
CCN(CC)S(=O)(=O)c1ccc(C)c(NC(=O)COC(=O)c2ccc(C)c(S(=O)(=O)N3CCOCC3)c2)c1 | 98 | 99 | 1 | 1
O=[N+]([O-])c1ccccc1NCCOc1ccccc1 | 104 | 129* | -34 | -5
COc1ccc(C(c2c[nH]c3ccccc23)c2c[nH]c3ccccc23)cc1O | 192* | 101 | -1 | -107
COc1ccccc1NC(=O)Nc1nnc(-c2ccco2)s1 | 89 | 104 | -4 | 20
COC(=O)c1ccc(OC(=O)C23CCC(C)(C(=O)O2)C3(C)C)cc1 (centres undefined) | 97 | 92 | 7 | 10
Cc1ccsc1/C=N/Nc1ncnc2nc[nH]c12 | 91 | 138* | -43 | 12
Cc1cccc(C(=O)NC(=S)N2CCN(C(=S)NC(=O)c3cccc(C)c3)CC2)c1 | 96 | 105 | -6 | 5
Fc1ccccc1Nc1n[nH]c(=S)s1 | 102 | 118 | -21 | 6
O=C1CCCN1c1nccs1 | 99 | 93 | 7 | 6
COc1cccc2sc(Nc3nc4ccc(NC(C)=O)cc4s3)nc12 | 104 | 132* | -35 | -5
O=C(NC(=S)Nc1nc2ccccc2s1)c1cccs1 | 151* | 133* | -37 | -66
O=C(N/N=C/c1ccc(Br)o1)c1ccc2c(c1)OCCO2 | 106 | 130* | -32 | -10
Cc1ccc(-n2cnc3cc(NCc4cccs4)ccc32)cc1 | 93 | 120 | -31 | 8
COCCN(C(=O)c1ccco1)C(C(=O)NC1CCCC1)c1cccs1 (centres undefined) | 103 | 102 | -2 | -2
Cc1cccc(-n2ncc3c(NCc4ccco4)ncnc32)c1 | 112 | 130* | -31 | -7
CC1=CC(C)(C)N(C(=O)CNC2CCCC2)c2cc(C)ccc21 | 101 | 95 | 3 | 1
Cc1ccc(SCC(=O)Nc2cccc(-c3nnc(-c4ccco4)o3)c2)cc1 | 100 | 134* | -38 | 5
O=C(NCc1ccc(F)cc1)c1cnn2ccccc12 | 103 | 132* | -35 | 1
CC(C(=O)N1CCN(Cc2ccc3c(c2)OCO3)CC1)c1ccc([N+](=O)[O-])cc1 (centres undefined) | 97 | 97 | 2 | 11
CCC(C)(C(=O)NC1CCCC1)N(C)C(=O)c1ccccn1 (centres undefined) | 90 | 98 | 1 | 22
O=C(Nc1cccnc1)c1cc(-c2ccc3c(c2)OCO3)on1 | 97 | 134* | -37 | 8
CCN(CC)C(=O)c1cc2c(=O)n3ccccc3nc2s1 | 134* | 119 | -21 | -37
SMILES | STAT3 activator | STAT1 act | STAT1 inh | STAT3 inh
c1ccc(CSc2ncn(-c3ccccc3)n2)cc1 | 103 | 144* | -48 | 6
CC(C)(C)C(=O)NC(=S)Nc1sc2c(c1C(N)=O)CCC2 | 107 | 146* | -54 | -3
CC(C)c1ccc(/C=N/NC(=O)C(=O)NCCCN2CCOCC2)cc1 | 101 | 107 | -8 | 2
COC(=O)/C(C#N)=C1/C=Cc2ccccc2N1 | 89 | 130* | -30 | 18
COc1cccc(-c2cc(C(=O)NCCCn3ccnc3)c3ccccc3n2)c1 | 97 | 98 | 2 | 7
Cc1ccc(C(=O)Nc2ccc([N+](=O)[O-])cn2)o1 | 87 | 116 | -17 | 16
C(=N\NC1=Nc2cccc3cccc1c23)/c1ccccn1 | 157* | 182* | -89 | -56
O=C(Nc1ccc(C#Cc2ccccc2)cc1)C1CC1 | 143* | 196* | -107 | -46
Cn1nc(C(=O)NCCOc2ccccc2)c2ccccc2c1=O | 75 | 94 | 5 | 36
COc1ccc2c(CC(=O)Nc3nc(C)cs3)coc2c1 | 99 | 105 | -7 | 3
CCCc1ccc(-c2ccc(F)c(N)c2)nc1 | 24 | 67 | 37* | 97*
CCOC(=O)c1c(C)[nH]c(C(=O)COC(=O)CNC(=O)C2CCCCC2)c1C | 107 | 136* | -39 | -3
CCOC(=O)Cn1ncn(-c2ccc(OC(F)(F)F)cc2)c1=O | 110 | 102 | -4 | -7
O=S(=O)(N/N=C\c1ccc(-c2ccccc2Cl)o1)c1ccccc1 | 93 | 97 | 2 | 11
O=C(Nc1ccc(F)cc1F)c1csc(-c2ccncc2)n1 | 91 | 112 | -17 | 15
O=C(CCCOc1ccccc1)N1CCN(c2ccccc2)CC1 | 103 | 131* | -32 | -2
COc1cccc2cc(C(=O)c3ccc([N+](=O)[O-])cc3)oc12 | 90 | 135* | -41 | 16
Cc1ccc(OCC(=O)c2cc(C)n(Cc3cccs3)c2C)c([N+](=O)[O-])n1 | 60 | 59 | 43* | 52*
CC(=O)n1nc(-c2ccccc2)nc1NCc1ccc(N(C)C)cc1 | 105 | 142* | -49 | -1
O=C(OCC1CC(c2ccccc2)=NO1)c1ccc(Cl)cc1 (centres undefined) | 103 | 99 | 1 | 1
COc1ccc(CNC(=O)CNC(=O)c2c(C)nn(C)c2Cl)cc1 | 88 | 103 | -4 | 20
COc1ccc(N2CC(O)=C(c3nc4ccccc4s3)C2=N)cc1 | 108 | 109 | -10 | -4
CC(C)(C)c1cc(C(=O)NCCN2CCCC2)cc(C(C)(C)C)c1 | 101 | 100 | -2 | 3
COCc1[nH][nH]c(=O)c1/C=N/N1CCOCC1 | 111 | 104 | -6 | -5
CCCCOc1ccc(-c2nc(-c3cccnc3)no2)cc1 | 107 | 128 | -29 | -4
SMILES | STAT3 activator | STAT1 act | STAT1 inh | STAT3 inh
COc1ccc2sc(NC(=O)CC(C)C)nc2c1 | 80 | 146* | -51 | 24
CSc1ccccc1NC(=O)C(=O)c1c[nH]c2ccccc12 | 129 | 149* | -57 | -26
Cc1csc(NC(=O)Nc2cccc(Cl)c2)n1 | 108 | 134* | -37 | -5
CN1OC(COC(=O)c2ccccc2)CC1c1ccccc1 (centres undefined) | 109 | 130* | -33 | -3
Cc1ccccc1NC(=O)CCN1CCc2ccccc2C1 | 104 | 99 | -1 | 3
Oc1ccccc1Nc1ncnc2c1oc1ccccc12 | 158* | 110 | -11 | -66
Cc1cc(N2CCOCC2)ccc1/C=C1/SC(=O)NC1=O | 138* | 152* | -58 | -42
Cc1ccc2nc(-c3ccc(NC(=O)C(C)N4C(=O)c5ccccc5C4=O)cc3)sc2c1 (centres undefined) | 87 | 141* | -46 | 14
CN(Cc1cnn(-c2ccc(F)cc2)c1)Cc1nc(Cc2ccccc2)no1 | 103 | 99 | -1 | 1
CC1CCc2nc(NC(=O)Cc3cccs3)sc2C1 (centres undefined) | 105 | 143* | -46 | -2
c1cncc(CNc2ncnc3sccc23)c1 | 94 | 90 | 12 | 8
Cc1occc1C(=O)Nc1ccc(OCc2ccccc2)cc1 | 93 | 129* | -32 | 10
COc1ccc(-c2csc(N(C)C(=O)c3cccs3)n2)cc1 | 92 | 131* | -36 | 13
Cc1[nH]c(=O)[nH]c(=O)c1S(=O)(=O)N1CCCC(C(=O)NCCC2=CCCCC2)C1 (centres undefined) | 109 | 100 | -1 | -10
